In the EternaBench riboswitch data:

System: MS2 coat protein
Assay: apparent Kd, MS2 coat protein; higher = weaker binding; RNA-MaP array; FMN 200 µM where present
How it was run: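 Designs on Illumina sequencing-chip clusters, transcribed by stalled E. coli RNA polymerase, were exposed to SNAP-549-labelled MS2 coat protein in doubling steps from 0.7 or 1.5 nM up to 3 µM, without and then with constant ligand. The buffer held 100 mM Tris-HCl pH 7.5, 80 mM KCl, 4 mM MgCl2, BSA, DTT, yeast tRNA and Tween-20. Apparent Kd values are medians of filtered per-cluster binding-curve fits to green signal normalised to red-channel RNA signal and control-cluster median Fmax.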

[1] = designed as: ON switch for flavin mononucleotide, no ligand
[2] = ligand present: flavin mononucleotide, designed as: ON switch for flavin mononucleotide
[3] = designed as: OFF switch for flavin mononucleotide, no ligand
[4] = ligand present: flavin mononucleotide, designed as: OFF switch for flavin mononucleotide

AAUUGGAUGCAGAAGGCAUGGACGACUCGUCACAUUAACAUGAGGAUCACCCAUGUCAAAAUACAUGAGGAUAUGCAUCCUAAA
apparent Kd [1]: 140 nM | apparent Kd [2]: 12 nM

AAUUGGCUCGCGCAGGAUAUGGAUCAUUCCACAUGAGGAUCACCCAUGUUAAGGAGCCUUUGCAUCCAGAAGGGUGCUGGUCUUU
apparent Kd [1]: 41.2 nM | apparent Kd [2]: 14.6 nM

AAUUGUAGAACAAUCACUACCAGUCAGGAUAUACAUGAGGAUCACCCAUGUCGUGUCGACAGCAUGUAGAAGGGACGGUUAUAU
apparent Kd [3]: 51.6 nM | apparent Kd [4]: 115 nM

AAUUUAAUACAUGAGGAUCACCCAUGUAAAUUAAUUAAGAUCAAGGAUAUCAGCUCGAAUAGAGCUGAGAAGGUGAUCACAUGU
apparent Kd [1]: 351 nM | apparent Kd [2]: 86.5 nM

AAUUUUUAACAGAAGGCGUUUAUAGUUAAGUUACGAGGAUAUGUAUUACAUGAGGAUCACCCAUGUUACUAGGGUAGUAUAUAA
apparent Kd [1]: 22.1 nM | apparent Kd [2]: 20.7 nM

ACAACAAAGUGAGGAUAUACAUAAUUCAUAACUGUAGAAGGCACAAACCUCAAUACAUGAGGAUCACCCAUGUUAUAUAUCUAA
apparent Kd [3]: 34.8 nM | apparent Kd [4]: 38.5 nM

ACAAGAUCAGGAUAUACAUGAGGAUCACCCAUGUUUAUCAAAAAGGGACUUUCUUAAUGUAGAAGGGAUCUUGU
apparent Kd [3]: 27.5 nM | apparent Kd [4]: 83.9 nM

ACAGAGGCUGACAUGAGGAUCACCCAUGUUAGAUUGUUAUGUCAGGAUAUUAUCUGGCAACCAGAUGAGAAGGGACCCUCUGUG
apparent Kd [1]: 22.6 nM | apparent Kd [2]: 7.54 nM

ACAGCGGCAGGAUAUGCAUGCUCCGACUUAUGCCUACAAAGACAUGAGGAUCACCCAUGUAGAAGGGCCAGCGG
apparent Kd [3]: 13.8 nM | apparent Kd [4]: 15.2 nM

ACAGGCUUCGAGAAGGACAUGAGGAUCACCCAUGUGCGUGUGAAGCAGCCGUGAGGCUGCAUCAUGUAGGAUAUCGGAGUCUGG
apparent Kd [3]: 76 nM | apparent Kd [4]: 504 nM

ACAGUCACAGUAACCUGUGGCCGUGAGGAUAUAUAUGGCUCGGAGCGGACAUGAGGAUCACCCAUGUAGAAGGCACGAACUAAA
apparent Kd [3]: 6.21 nM | apparent Kd [4]: 7.09 nM

ACAUAAAUUCGAGGAUAUCGGUGAUAAAGAAGACGAGAAGGCGAUUAAAGAGAGAUGGUUAUAGACAUGAGGAUCACCCAUGUA
apparent Kd [1]: 28.6 nM | apparent Kd [2]: 22.8 nM

ACAUACAUGACAUGACAUGAGGAUCACCCAUGUCCAUGUUACAAGGAUAUGUACAUGAAACAUGUACAGAAGGUGUAUUGGACU
apparent Kd [3]: 13.1 nM | apparent Kd [4]: 18 nM

ACAUCGUGAGACAUGAGGAUCACCCAUGUGUGAUAGUGGGCACAGGAUAUCCAGAUCUGGAAUCUGGAGAAGGGUGAUCGUUAA
apparent Kd [1]: 47 nM | apparent Kd [2]: 149 nM

ACAUGAGAUCUAGGAUAUAUUGUACCUACAUGUGACAUGAGGAUCACCCAUGUGGUAAGUAUGACAUAGAAGGAGAAGAUAUGU
apparent Kd [1]: 71 nM | apparent Kd [2]: 54.3 nM

ACAUGAGGAUCACCCAUGUAUACAUAGGAUAUUGGUGAUCAGGGAUGUUUUACAGGAUAUGUCUGCGAGAAGGAUGCAAGUACU
apparent Kd [1]: 178 nM | apparent Kd [2]: 94.7 nM

ACAUGAGGAUCACCCAUGUAUUACAUGGUUAUGUUUAUUAACAGAAGGCGAAAUUACCACUGAAUCGAGGAUAUGUAUUCUAUA
apparent Kd [3]: 53.4 nM | apparent Kd [4]: 45.1 nM

ACAUGAGGAUCACCCAUGUCUUUAUCCGAUUCUUCAUUUACGUAGGAUAUCGUCUAUACUAUCAUCGAGAAGGACGUUCUUUAA
apparent Kd [1]: 17.6 nM | apparent Kd [2]: 15.9 nM

ACAUGAGGAUCACCCAUGUGAACAUAGGAUAUUGGUGAUCAGGCGUGUUAUACAGGAUAGGUCUGCGAGAAGGGUGCACGUUGC
apparent Kd [1]: 540 nM | apparent Kd [2]: 146 nM

ACAUGAGGAUCACCCAUGUGACCACAAUGGCUGAUAUAGAAACAGGAUAUUCGUGAAUAUCUAACGAAGAAGGGUUAUGACUGG
apparent Kd [3]: 77.8 nM | apparent Kd [4]: 85 nM

ACAUGAGGAUCACCCAUGUUAUUUGGGAAUUAAUUUAUUUGUAGAAGGAUGUUUUCUUGUUAGUCAUAGGAUAUACUAUUAAAU
apparent Kd [3]: 40.7 nM | apparent Kd [4]: 34.4 nM

ACAUGAGGAUCACCCAUGUUGAAUUAGGAUAUUUGACUGCACAUGAGGUUCACCCAUGUUCAACCGGAGAAGGGAUUAAUAAUU
apparent Kd [1]: 82.5 nM | apparent Kd [2]: 83.6 nM

ACAUGAGGAUCACCCAUGUUUACAUGGAUUAUUAAUCUUGGAUAGGAUAUGUUAGUUAAGUAUUUACAGAAGGAUCAAUUCCUU
apparent Kd [3]: 27.7 nM | apparent Kd [4]: 20.2 nM

ACAUUUUAUGCAGGAUAUUGACAUAUAUUUAAACAAGAAGGGCAUUACAUGAGGAUCACCCAUGUUAUAAUGGUAUAUAAGUUC
apparent Kd [3]: 21.4 nM | apparent Kd [4]: 19.2 nM

ACCACGUCAGCGAUAUGAUCGAGAGAUCAUGUCGCUGAAUUUAGAAGGACAUGAGGAUCACCCAUGUAGGAUAUGGGUCGUGGA
apparent Kd [1]: 39.1 nM | apparent Kd [2]: 11.8 nM

ACCACGUUAGCGAUAUGAUCGAGAGAUCAUGUCGCUAUAUUUAGAAGGACAUGAGGAUCACCCAUGUAGGAUAUGGGUCGUGGA
apparent Kd [1]: 36.3 nM | apparent Kd [2]: 9.03 nM

ACCGUCCUCGUCAGGAUAUGUAUUGACUCUCCGAUACAGAAGGGACAUGAGGAUCACCCAUGUCCGGGACCUUA
apparent Kd [3]: 18.2 nM | apparent Kd [4]: 21.7 nM
